# The source made the active and inactive calls.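 How the source made its calls: active means duplicate-averaged activation above buffer control mean plus 5 SD of those controls; inactive means the rest.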
# Experiment: nonspecific flux increase, KCNQ1-free cells – parental CHO cells, counter-screen for KCNQ1 potentiator project (AID 493006);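 on activation: fluorescence ratio of max minus min over baseline after K+ and Tl+ depolarization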
# Conditions: parental CHO-K1 cells, FluxOR thallium flux, at 10 µM; active compounds read high
# In short: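 Benchmarks – buffer and R-L3 controls · Assay system – untransfected host CHO-K1 cells with FluxOR thallium dye · Measure – fluorescence change ratio scaled 0% buffer, 100% R-L3 · Technique – kinetic thallium-flux fluorescence · Timing – overnight 37 °C plating, 90 min RT dye, 20 min compound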
SMILES,outcome,activation
Cc1ccc(O)c(C(=O)CC(=O)c2ccc(Cl)cc2)c1,inactive,–
Cc1sc2nc(C(C)C)nc(SCC(=O)NCc3ccco3)c2c1C,–,276% (active)
O=C(NC(=S)Nc1ccccc1)c1csnn1,–,588% (active)
CS(=O)(=O)NN1C(=O)c2ccccc2NC1c1ccccc1F (stereo not given),–,143% (active)
Cc1ccc(N=Nc2ccc(O)c3ncccc23)cc1C,–,154% (active)
CC(=O)CC1(OC(C)=O)C(=O)N(C)c2ccccc21 (stereo not given),inactive,–
CCN(CC)C(=S)NC(=O)c1ccc(Cl)cc1Cl,–,226% (active)
COc1ccccc1C(=O)Nc1ccnn1C1CCN(CCCC2CCCC2)CC1,inactive,–
CCC(CC)C1=NN2C(=N)/C(=C\c3cc(C)n(-c4cccc(C)c4)c3C)C(=O)N=C2S1,inactive,–
Cc1ccc(OCC(=O)NNC(=S)NC(=O)c2cccs2)c(C)c1,–,195% (active)
Cc1ccc(-c2csc3nc[nH]c(=S)c23)cc1,–,308% (active)
O=Cc1cc2ccccc2nc1SCCCF,inactive,–
Cc1c(Cl)cccc1NC(=O)Cn1c(CCC(=O)O)ccc1-c1ccccc1,inactive,–
Cc1cccc(NC(=S)NC(=O)c2ccc(Br)o2)c1C,inactive,–
COc1ccc(-c2cc(C(=O)Nc3c(Cl)cc(Cl)cc3Cl)c3ccccc3n2)cc1OC,inactive,–
Cc1cccc(-c2nnc(NC(=O)c3ccc(Cl)cc3)o2)c1,inactive,–
COc1ccc2[nH]c3c(c2c1)CCNC3C1CC=C(C)CC1 (stereo not given),inactive,–
COc1ccc(S(=O)(=O)NCCOc2ccccc2)cc1OC,inactive,–
Cc1onc(-c2ccccc2)c1C(=O)N1CCN(S(=O)(=O)c2ccc(OC(F)(F)F)cc2)CC1,inactive,–
O=C(NC(=S)Nc1ccc(N2CCCCC2)cc1)c1cccs1,–,158% (active)

SMILES,outcome,activation
O=C(Nc1nnc(-c2ccc3c(c2)CCCC3)o1)c1ccccc1Cl,–,184% (active)
COc1ccc(-c2csc(N(CCCN(C)C)C(=O)c3ccccc3Cl)n2)cc1,inactive,–
CN(C)CCNc1ncnc2c1sc1nc(N3CCCC3)c3c(c12)CC(C)(C)OC3,inactive,–
COc1cccc2sc(Nc3nnc(-c4ccccc4Cl)o3)nc12,inactive,–
Cc1ccc(-c2nc3ncccc3o2)cc1NC(=O)c1cccnc1,inactive,–
O=c1c2c(-c3ccco3)csc2nc(SCc2cn3cccnc3n2)n1-c1ccccc1,inactive,–
O=C(NNC(=O)c1ccc2ccccc2c1O)c1cccs1,inactive,–
CC(C)(C)c1ccc2c(c1)OC(C(=O)N/N=C\c1ccccn1)CO2 (stereo not given),inactive,–
COc1ccc(C(=O)Nc2ccnn2C2CCN(Cc3ccncc3)CC2)cc1,inactive,–
CC1=C(C)/C(=N\OS(=O)(=O)c2ccccc2)C=CC1=O,inactive,–
C/C(=N\NC(=O)C1COc2ccccc2O1)c1ccc(N2CCOCC2)cc1 (stereo not given),inactive,–
Nc1nonc1C(=O)NCCN=Cc1cc(Cc2ccccc2)cc(Br)c1O,inactive,–
CC1CCc2c(sc(NS(=O)(=O)c3ccccc3)c2C(=O)OC(C)C)C1 (stereo not given),–,284% (active)
O=C(Cn1c(=O)c2c(ncn2Cc2ccccc2)n(Cc2ccccc2)c1=O)N1CCc2ccccc21,inactive,–
Fc1ccc(COc2ccc(Br)cc2CNCc2ccncc2)cc1,inactive,–
Cc1nc2c(c3c1[nH]c1ccccc13)C(=O)CC(C)(C)C2,inactive,–
O=C(NN=C1c2ccccc2-c2ccccc21)c1cccc(Br)c1,–,196% (active)
COc1cc(Br)cc(C=Nc2cccc(C(F)(F)F)c2)c1O,inactive,–
O=C(NNC(=S)NC(=O)c1ccco1)c1ccc(F)cc1,–,198% (active)
O=C(Nc1nnc(-c2ccco2)o1)c1cccc(Cl)c1,inactive,–
